Measured values of several laboratories.
Each line is one published result; the experiments were not run side by side.
Target: Serine/threonine-protein kinase TNNI3K (TNNI3K, Homo sapiens, UniProt Q59H18)
Sequence (Q59H18 1-835, as in one of the studies): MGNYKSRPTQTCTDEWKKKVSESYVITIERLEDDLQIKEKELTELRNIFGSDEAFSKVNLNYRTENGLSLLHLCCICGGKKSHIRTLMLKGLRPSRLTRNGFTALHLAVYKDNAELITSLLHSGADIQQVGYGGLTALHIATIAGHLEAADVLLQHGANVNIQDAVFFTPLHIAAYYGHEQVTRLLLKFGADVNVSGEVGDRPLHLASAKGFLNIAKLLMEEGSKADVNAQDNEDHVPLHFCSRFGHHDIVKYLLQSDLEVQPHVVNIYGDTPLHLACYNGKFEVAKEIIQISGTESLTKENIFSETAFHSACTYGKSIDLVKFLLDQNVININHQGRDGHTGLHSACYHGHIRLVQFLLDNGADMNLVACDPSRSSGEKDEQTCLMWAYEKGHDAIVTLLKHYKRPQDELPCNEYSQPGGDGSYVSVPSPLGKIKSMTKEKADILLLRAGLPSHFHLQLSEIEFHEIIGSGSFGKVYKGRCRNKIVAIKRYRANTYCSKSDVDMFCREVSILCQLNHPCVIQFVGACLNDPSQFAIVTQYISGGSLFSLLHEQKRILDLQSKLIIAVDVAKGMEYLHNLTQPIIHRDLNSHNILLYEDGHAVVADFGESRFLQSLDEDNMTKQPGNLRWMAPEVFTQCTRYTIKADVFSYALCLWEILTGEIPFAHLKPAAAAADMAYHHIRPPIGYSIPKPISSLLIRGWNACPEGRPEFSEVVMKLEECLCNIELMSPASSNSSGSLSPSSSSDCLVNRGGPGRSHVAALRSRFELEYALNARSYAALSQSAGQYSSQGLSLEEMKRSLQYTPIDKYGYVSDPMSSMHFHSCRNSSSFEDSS

| Structure (SMILES) | effect on | method | tested at | remaining binding [%] |
| --- | --- | --- | --- | --- |
| O=C(c1ccc(Nc2ncc(Cl)c(-c3ccc(Cl)s3)n2)cc1)N1CCC(N2CCCC2)CC1 | binding | competition with immobilised ligand | 1 µM | 50 |
| CC1CCCN1c1nccc(-c2cnn3ncccc23)n1 (stereo not shown) | binding |  | 1 µM | 99 |
| O=C(NCCCN1CCOCC1)c1ccc(Nc2ncc(Cl)c(-c3ccc(Cl)s3)n2)cc1 | binding | competition with immobilised ligand | 1 µM | 78 |
| c1cncc(-c2cccc(Nc3nccc(NC4CCCCC4)n3)c2)c1 | binding | competition with immobilised ligand | 10 µM | 95 |
| Cc1c[nH]c2nccc(Oc3c(F)cc(Nc4cc(Cl)nc(N)n4)cc3F)c12 | cell-free assay | competition with immobilised ligand | 0.1 µM | 98 |
| CCN1CCN(Cc2ccc(C(=O)Nc3ccc(C)c(Oc4ccc5c(c4)CC(=O)N5)c3)cc2C(F)(F)F)CC1 | binding | competition with immobilised ligand | 1 µM | 88 |
| CN(CCCC(F)(F)F)c1nccc(-c2cnn3ncccc23)n1 | binding |  | 1 µM | 100 |
| FC(F)(F)Oc1cccc(-c2cnc3ccc(-c4ccncc4)nn23)c1 | binding | competition with immobilised ligand | 5 µM | 91 |
| Nc1ncc2c(n1)-c1c([nH]c3ccc(C#CC4CC4)cc13)CCCC2 | binding | competition with immobilised ligand | 1 µM | 94 |
| CN(c1nccc(-c2cnn3ncccc23)n1)C1CC1 | binding |  | 1 µM | 84 |
| COc1cnc(Nc2cccc(S(N)(=O)=O)c2)nc1N1CCN(c2ccccc2)C(=O)C1 | binding | competition with immobilised ligand | 1 µM | 86 |
| N[C@@H]1CCN(c2nccc(-c3cnn4ncccc34)n2)C1 | binding |  | 1 µM | 94 |
| O=C(NCCCC1CCCCC1)c1ccc(CNC(=O)c2cnn(-c3ccccc3)c2C(F)(F)F)cc1 | cell-free assay | competition with immobilised ligand | 0.1 µM | 79 |
| c1cnn2ncc(-c3ccnc(N4CCC45COC5)n3)c2c1 | binding |  | 1 µM | 100 |
| CS(=O)(=O)c1cc(C2(NC(=O)c3cncc4c3cnn4-c3ccc(F)cc3)CC2)ccn1 | cell-free assay | competition with immobilised ligand | 1 µM | 64 |
| CN(C)c1nccc(-c2cnn3ncccc23)n1 | binding |  | 1 µM | 100 |
| Cn1nc(C(F)(F)F)cc1-c1cnc(N2CCc3cc(S(=O)(=O)Nc4c(F)cc(Cl)cc4F)cc(N4CCCC4=O)c32)nc1 | cell-free assay | competition with immobilised ligand | 1 µM | 65 |
| O=C(c1ccc(Nc2nccc(-c3cc4ccccc4s3)n2)cc1)N1CCC(N2CCCC2)CC1 | binding | competition with immobilised ligand | 1 µM | 71 |
| Cc1nc(C2CCN(C(=O)c3ccc(OC(F)(F)F)cc3N)CC2)c2ncc(N3CCN(C)CC3)cc2n1 | cell-free assay | competition with immobilised ligand | 1 µM | 100 |
| C[C@H]1CCN(c2nccc(-c3cnn4ncccc34)n2)C1 | binding |  | 1 µM | 100 |
| Cc1noc([C@H]2C[C@@H](c3ccc(C(F)(F)F)cc3)CN(C(=O)N3CCS(=O)(=O)C3)C2)n1 | cell-free assay | competition with immobilised ligand | 1 µM | 100 |
| O=C(NCC1CCOCC1)c1n[nH]cc1NC(=O)c1c(F)cccc1F | binding | competition with immobilised ligand | 1 µM | 100 |
